Experimental data taken from ChEMBL document CHEMBL1909566, “Diverse metabolic profiles of a Streptomyces strain isolated from a hyper-arid environment” (2011).
Converted amounts (≈) assume the structure as drawn.

Experiments:
Assay type in all cases: functional
Listeria monocytogenes = experiment: Antibacterial activity against Listeria monocytogenes ATCC 19115 after 18 hrs by […]; conditions: ATCC 19115, 18 h
Procedure, shortened: (§1)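 Compounds were first screened by agar diffusion, with filter-paper disks of ampicillin (10 μg), oxolinic acid (2 μg) or oxytetracycline (30 μg) as positive controls. For MICs, strains were grown in Müller-Hinton broth to early stationary phase and diluted to OD600 = 0.005. Compound dilutions were added in DMSO (final 10%). Growth was read at OD620 after 18 h at 37 C, in duplicate with two independent cultures.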

Staphylococcus aureus = experiment: Antibacterial activity against Staphylococcus aureus ATCC 25293 after 18 hrs by […]; conditions: ATCC 25923, 18 h, in the assay text read “ATCC 25923” for “ATCC 25293”; procedure, shortened: as §1
Escherichia coli = experiment: Antibacterial activity against Escherichia coli ATCC 25922 after 18 hrs by […]; conditions: ATCC 25922, 18 h; procedure, shortened: as §1
Vibrio parahaemolyticus = experiment: Antibacterial activity against Vibrio parahaemolyticus NCTC 10441 after 18 hrs by […]; conditions: NCTC 10441, 18 h; procedure, shortened: as §1
Bacillus subtilis = experiment: Antibacterial activity against Bacillus subtilis NCTC 2116 after 18 hrs by […]; conditions: NCTC 2116, 18 h; procedure, shortened: as §1

SMILES	MIC (Listeria monocytogenes) [µg/mL]	MIC (Staphylococcus aureus) [µg/mL]	MIC (Escherichia coli) [µg/mL]	MIC (Vibrio parahaemolyticus) [µg/mL]	MIC (Bacillus subtilis) [µg/mL]
CC/C=C/[C@H]1C/C=C/C=C\[C@H](O)C[C@@H](O)[C@@H](C)/C=C/C[C@@H](C)/C=C/C=C(C)/C=C/C(=O)O1 [CHAXALACTIN A]	6.3 (≈ 14.3 µM)	0.4 (≈ 0.908 µM)	> 20	12.5 (≈ 28.4 µM)	3.1 (≈ 7.04 µM)
CC/C=C/[C@H]1C/C=C/C=C\[C@H](O)[C@@H](O)[C@@H](O)[C@@H](C)/C=C/C[C@@H](C)/C=C/C=C(C)/C=C/C(=O)O1 [CHAXALACTIN B]	5 (≈ 10.9 µM)	0.2 (≈ 0.438 µM)	> 20	20 (≈ 43.8 µM)	5 (≈ 10.9 µM)
CC/C=C/[C@H]1C/C=C/C=C\[C@H](OC)[C@@H](O)[C@@H](O)[C@@H](C)/C=C/C[C@@H](C)/C=C/C=C(C)/C=C/C(=O)O1 [CHAXALACTIN C]	6.3 (≈ 13.4 µM)	0.8 (≈ 1.7 µM)	> 20	12.5 (≈ 26.6 µM)	6.3 (≈ 13.4 µM)
